From PMC2094070 (Nucleic Acids Research, 2007) come the findings set out here.

Assay [1] relates to M. smegmatis Leishmania hybrids (Leishmania/Trypanosoma decoding site). As to the kind of experiment: MIC broth microdilution, cells with Leishmania/Trypanosoma hybrid ribosomes. The conditions noted are these: for Relative resistance (ratio of mutant to wild-type MIC): Leishmania hybrids versus wild-type M. smegmatis; for MIC: M. smegmatis cells with Leishmania/Trypanosoma hybrid ribosomes, 37°C, 72 h. Type of assay: cell-based, Mycobacterium smegmatis.

The subject of assay [2] is M. smegmatis mutants carrying human–bacterial hybrid ribosomes (Homo sapiens helix 44 decoding site). As to the kind of experiment: MIC broth microdilution, cells with human-bacterial hybrid ribosomes. Type of assay: cell-based, Mycobacterium smegmatis. The conditions noted are these: for Relative resistance (ratio of mutant to wild-type MIC): human hybrids versus wild-type M. smegmatis; for MIC: M. smegmatis cells with Homo sapiens hybrid ribosomes, 37°C, 72 h.

Assay [3] relates to cytosolic ribosomes in rabbit reticulocyte lysate. The experiment in a line: Rabbit reticulocyte translation assay. Type of assay: biochemical. The settings on record: read-out: IC50, inhibition of luciferase synthesis, luciferase mRNA, 30°C, 90 min. Put shortly: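 Rabbit reticulocyte lysate supplied cytosolic ribosomes to translate firefly luciferase control mRNA (500 ng), with amino acids (100 μM each) and RNasin. Aminoglycosides were added as serial dilutions, then incubated at 30°C for 90 min. Luciferase substrate was added and luminescent activity read. IC50 and the 100% value came from best-fit nonlinear regression.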

Assay [4] relates to wild-type M. smegmatis 70S ribosomes. As to the kind of experiment: Cell-free luciferase translation assay, wild-type ribosomes. Type of assay: biochemical. The conditions noted are these: read-out: IC50, inhibition of luciferase synthesis; Mycobacterium smegmatis wild-type ribosomes; coupled transcription–translation, 37°C, 60 min.
In assay [5] the test system is Mycobacterium smegmatis hybrids with a Blastocrithidia decoding region. The experiment in a line: MIC broth microdilution, cells with Blastocrithidia hybrid ribosomes. Type of assay: cell-based. The settings on record: M. smegmatis cells with Blastocrithidia hybrid ribosomes; 37°C, 72 h.
The subject of assay [6] is Mycobacterium smegmatis wild-type. As to the kind of experiment: MIC broth microdilution, wild-type strain. Type of assay: cell-based. The settings on record: 37°C, 72 h.

For the molecule `CNC(C)C1CCC(N)C(OC2C(N)CC(N)C(OC3OCC(C)(O)C(NC)C3O)C2O)O1` (stereo not shown) [Gentamicin, gentamicin], the “Relative resistance (ratio of mutant to wild-type MIC)” value in assay [1] and in assay [2] was no less than 1024 in each case.
For the molecule `CCN[C@@H]1C[C@H](N)[C@@H](O[C@H]2OC(CN)=CC[C@H]2N)[C@H](O)[C@H]1O[C@H]1OC[C@](C)(O)[C@H](NC)[C@H]1O` [Netilmicin, netilmicin], the results for the IC50 in assay [3] and in assay [4] were 58000 nM and 50 nM, respectively. Besides, the “Relative resistance (ratio of mutant to wild-type MIC)” value in assay [1] and in assay [2] was no less than 1024 each time.
`NC[C@H]1O[C@H](O[C@H]2[C@H](O)[C@@H](O[C@H]3O[C@H](CO)[C@@H](O)[C@H](N)[C@H]3O)[C@H](N)C[C@@H]2N)[C@H](N)C[C@@H]1O` [Tobramycin, tobramycin]: the IC50 is 38000 nM in assay [3] and 20 nM in assay [4]. Further, the “Relative resistance (ratio of mutant to wild-type MIC)” value in assay [1] and in assay [2] was no less than 1024 in each case.
Regarding neomycin, the MIC in assay [5] is 1 µg/mL; in assay [6], 0.5 µg/mL; in assay [1], greater than 1024 µg/mL; in assay [2] it was greater than 1024 µg/mL. The IC50 in assay [3] was found to be 18000 nM; in assay [4], 40 nM. Further, the “Relative resistance (ratio of mutant to wild-type MIC)” value in assay [1] and in assay [2] was no less than 1024 throughout.
For the molecule `CN[C@@H]1[C@@H](O)[C@@H](O[C@@H]2[C@@H](O)[C@H](O[C@H]3O[C@H]([C@@H](C)O)[C@@H](O)[C@H](O)[C@H]3N)[C@@H](N)C[C@H]2N)OC[C@]1(C)O` [Geneticin, geneticin (G418)], the IC50 in assay [3] stood at 200 nM; in assay [4], 30 nM.
On to `NC[C@@H]1O[C@H](O[C@H]2[C@@H](O)[C@H](O[C@@H]3[C@@H](O)[C@H](N)C[C@H](N)[C@H]3O[C@H]3O[C@H](CO)[C@@H](O)[C@H](O)[C@H]3N)O[C@@H]2CO)[C@H](N)[C@@H](O)[C@@H]1O` [Paromomycin, paromomycin], for which the IC50 in assay [3] was 9200 nM; in assay [4], 30 nM. Further, the “Relative resistance (ratio of mutant to wild-type MIC)” value in assay [2] was no less than 1024.
Regarding kanamycin A, the MIC is 1 µg/mL in assay [5], 1 µg/mL in assay [6], greater than 1024 µg/mL in assay [1] and greater than 1024 µg/mL in assay [2]. In addition, the IC50 came to 67000 nM in assay [3] and 50 nM in assay [4]. In addition, the “Relative resistance (ratio of mutant to wild-type MIC)” value in assay [1] and in assay [2] was no less than 1024 in each case.
